According to ChEMBL document CHEMBL2203249, “Optimization of a small tropomyosin-related kinase B (TrkB) agonist 7,8-dihydroxyflavone active in mouse models of depression” (J Med Chem, 2012):
Calls of active or inactive are those of the source. The calls are words filed in the database; no cut-off is given here.

Key:
[1] = tested on: Mus musculus; assay: Agonist activity at TrkA receptor in C57BL/J6 mouse brain assessed as TrkA phosphorylation at tyrosine 794 in cortex at 5 mg/kg, po administered qd for 21 days by immunoblotting analysis; format: functional, organism-based; design: dose 5 mg/kg
[2] = biological target: BDNF/NT-3 growth factors receptor (Rattus norvegicus) (UniProt Q63604); assay: Agonist activity at TrkB receptor in E17 rat embryo primary neurons assessed as TrkB phosphorylation at tyrosine 817 at 500 nM after 15 mins by immunoblotting analysis; format: functional
BDNF/NT-3 growth factors receptor (Rattus norvegicus), sequence (Q63604 whole entry): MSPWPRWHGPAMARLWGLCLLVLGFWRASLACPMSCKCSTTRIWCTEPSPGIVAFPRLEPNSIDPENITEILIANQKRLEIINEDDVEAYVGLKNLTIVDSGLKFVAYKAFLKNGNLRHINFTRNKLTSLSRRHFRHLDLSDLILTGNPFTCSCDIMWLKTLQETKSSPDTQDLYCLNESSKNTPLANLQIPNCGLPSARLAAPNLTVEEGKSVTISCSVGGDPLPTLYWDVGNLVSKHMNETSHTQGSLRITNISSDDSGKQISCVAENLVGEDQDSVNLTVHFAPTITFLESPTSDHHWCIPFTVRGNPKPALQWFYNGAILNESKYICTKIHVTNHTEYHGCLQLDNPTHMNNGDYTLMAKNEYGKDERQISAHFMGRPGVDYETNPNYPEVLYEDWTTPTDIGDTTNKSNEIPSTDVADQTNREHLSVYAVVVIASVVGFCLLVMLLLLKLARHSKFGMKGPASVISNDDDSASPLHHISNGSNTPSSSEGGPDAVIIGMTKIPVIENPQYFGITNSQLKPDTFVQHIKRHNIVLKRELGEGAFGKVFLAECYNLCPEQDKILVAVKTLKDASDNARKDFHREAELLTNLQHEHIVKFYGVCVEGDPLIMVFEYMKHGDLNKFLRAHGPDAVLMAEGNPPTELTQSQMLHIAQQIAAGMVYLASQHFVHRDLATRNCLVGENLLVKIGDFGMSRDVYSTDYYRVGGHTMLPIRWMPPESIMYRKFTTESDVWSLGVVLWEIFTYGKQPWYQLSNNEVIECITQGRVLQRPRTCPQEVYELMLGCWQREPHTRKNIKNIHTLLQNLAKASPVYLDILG
How it was run: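 Primary cortical cultures from E17 rat embryos were exposed to 500 nM for 15 min. Lysates were immunoblotted for p-TrkB and p-Akt (20 μg per lane). Two replicate experiments.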

[3] = tested on: Mus musculus; assay: Agonist activity at TrkB receptor in C57BL/J6 mouse brain assessed as Akt phosphorylation at serine 473 in hippocampus at 1 mg/kg, po after 4 hrs by ELISA; format: functional, organism-based; design: dose 1 mg/kg
How it was run: (§1)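 Male C57BL/6 mice, two months old, received a single 1 mg/kg oral dose, with saline controls. Brain was taken at set time points and lysed. Phospho-Akt S473 was measured by sandwich ELISA on 20 μg lysate: overnight capture at 4°C, detection antibody, HRP secondary and TMB, read at 450 minus 650 nm. Two replicate experiments, one-way ANOVA against control.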

[4] = tested on: Mus musculus; assay: Agonist activity at TrkB receptor in C57BL/J6 mouse brain assessed as TrkB phosphorylation at tyrosine 706 at 1 mg/kg, po by immunoblotting analysis; format: functional, organism-based; design: dose 1 mg/kg
How it was run: (§2)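 Male C57BL/6 mice, two months old, received a single 1 mg/kg oral dose, with saline controls. Brain or hippocampus was collected 4 h later (time-course samples at various times). Homogenates were ultracentrifuged and 40 μg supernatant was immunoblotted for p-TrkB, p-Akt and p-MAPK.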

[5] = tested on: Mus musculus; assay: Antidepressant activity in C57BL/J6 mouse assessed as reduction of immobility at 5 mg/kg, po administered qd for 21 days recorded in last 4 mins by forced swim test; format: functional, organism-based; design: dose 5 mg/kg
How it was run: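 Male C57BL/6J mice, 2–3 months old, were gavaged daily for 21 days with drug (5 or 2.5 mg/kg) or saline and adapted to the test room for 2 days. With no preswim, each mouse was placed for 6 min in a 16-cm cylinder of 24 °C water, 14 cm deep. Immobility in the last 4 min was scored blind and compared by unpaired t-test (n=6 or 8).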

[6] = tested on: Mus musculus; assay: Agonist activity at TrkB receptor in C57BL/J6 mouse brain assessed as Akt phosphorylation at serine 473 at 1 mg/kg, po by immunoblotting analysis; format: functional, organism-based; design: dose 1 mg/kg; how it was run: as §2
[7] = tested on: Mus musculus; assay: Agonist activity at TrkB receptor in C57BL/J6 mouse brain assessed as TrkB phosphorylation at tyrosine 816 in hippocampus at 1 mg/kg, po after 4 hrs by immunoblotting analysis; format: functional, organism-based; design: dose 1 mg/kg; how it was run: as §2
[8] = tested on: Mus musculus; assay: Agonist activity at TrkB receptor in C57BL/J6 mouse brain assessed as Akt phosphorylation at serine 473 at 1 mg/kg, po after 1 hr by ELISA; format: functional, organism-based; design: dose 1 mg/kg; how it was run: as §1
[9] = tested on: Mus musculus; assay: Agonist activity at TrkB receptor in C57BL/J6 mouse brain assessed as Akt phosphorylation at serine 473 at 1 mg/kg, po after 4 hrs by ELISA; format: functional, organism-based; design: dose 1 mg/kg; how it was run: as §1
[10] = tested on: Mus musculus; assay: Agonist activity at TrkB receptor in C57BL/J6 mouse brain assessed as TrkB phosphorylation at tyrosine 816 in cortex at 5 mg/kg, po administered qd for 21 days by immunoblotting analysis; format: functional, organism-based; design: dose 5 mg/kg
[11] = tested on: Mus musculus; assay: Agonist activity at TrkB receptor in C57BL/J6 mouse brain assessed as Akt phosphorylation at serine 473 at 1 mg/kg, po after 8 hrs by ELISA; format: functional, organism-based; design: dose 1 mg/kg; how it was run: as §1
[12] = tested on: HepG2; assay: Genotoxicity in human HepG2 cells assessed as induction of DNA lesion at 100 uM after 24 hrs by comet assay; format: toxicity, cell-based; conditions: hepg2, 24 h
How it was run: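 HepG2 cells were exposed to 100 μM for 24 h, with etoposide as positive control. Cells were embedded in agarose, lysed 2 h at 4°C at pH 10, unwound 40 min in alkali at pH >13 and electrophoresed at 25 V for 30 min at 4°C. After ethidium bromide staining, comet-tail nuclei were counted in >100 cells per field. Three independent experiments, one-way ANOVA.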

[13] = tested on: HepG2; assay: Genotoxicity in human HepG2 cells assessed as micronuclei formation at 50 uM after 24 hrs by DAPI staining; format: toxicity, cell-based; conditions: hepg2, 24 h
How it was run: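 HepG2 cells were exposed to 50 μM for 24 h, with benzo(a)pyrene as positive control. Cells were swollen in hypotonic KCl/NaCl for 10 min at 37°C, fixed in methanol/acetic acid 3:1 and stained with DAPI at 2 μg/ml. Three independent experiments, one-way ANOVA.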

[14] = tested on: HepG2; assay: Cytotoxicity against human HepG2 cells assessed as cell death upto 100 uM after 24 hrs by LDH assay; format: cell-based; conditions: hepg2, 24 h
How it was run: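 HepG2 cells were exposed to a range of concentrations up to 100 μM for 24 h, and cytotoxicity was measured by LDH release. n=3.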

[15] = tested on: Mus musculus; assay: Elimination half life in mouse at 1 mg/kg, iv by HPLC analysis; format: ADME, organism-based; design: dose 1 mg/kg, route intravenous; conditions: in vivo
How it was run: (§3)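 Mice of 20–30 g, 6–8 weeks old, dosed i.v. or orally. Blood was drawn at 3, 10, 30, 60, 120, 240, 360 and 480 min into lithium-heparin tubes, spun at 2500 × g for 15 min at 4°C within 1 h and stored at −20°C. Plasma was analysed by HPLC, 3 mice per time point. AUC was calculated by the linear/log trapezoidal method.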

[16] = tested on: Mus musculus; assay: Agonist activity at TrkB receptor in C57BL/J6 mouse brain assessed as MAPK phosphorylation in hippocampus at 1 mg/kg, po after 4 hrs by immunoblotting analysis; format: functional, organism-based; design: dose 1 mg/kg; how it was run: as §2
[17] = tested on: Mus musculus; assay: AUC (infinity) in mouse at 1 mg/kg, iv by HPLC analysis; format: ADME, organism-based, Plasma; design: time infinity, dose 1 mg/kg, route intravenous; conditions: in vivo; how it was run: as §3
[18] = tested on: Mus musculus; assay: AUC last in mouse at 1 mg/kg, iv by HPLC analysis; format: ADME, organism-based, Plasma; design: time 0 - last, dose 1 mg/kg, route intravenous; conditions: in vivo; how it was run: as §3
[19] = tested on: Mus musculus; assay: Agonist activity at TrkB receptor in C57BL/J6 mouse brain assessed as Akt phosphorylation at serine 473 in hippocampus at 1 mg/kg, po after 4 hrs by immunoblotting analysis; format: functional, organism-based; design: dose 1 mg/kg; how it was run: as §2
[20] = tested on: Mus musculus; assay: Volume of distribution at steady state in mouse at 1 mg/kg, iv by HPLC analysis; format: ADME, organism-based; design: dose 1 mg/kg, route intravenous; conditions: in vivo
How it was run: (§4)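 Mice (20–30 g, 6–8 weeks old) were dosed i.v. or orally. Blood was drawn into lithium-heparin tubes at 3, 10, 30, 60, 120, 240, 360 and 480 min, with 3 mice per time point. Plasma was separated at 2500 × g for 15 min at 4°C within 1 h and stored at −20°C. Samples were analysed by HPLC, and AUC was calculated by the linear/log trapezoidal method.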

[21] = tested on: Mus musculus; assay: Volume of distribution in mouse at 1 mg/kg, iv by HPLC analysis; format: ADME, organism-based; design: dose 1 mg/kg, route intravenous; conditions: in vivo; how it was run: as §4
[22] = tested on: Mus musculus; assay: Agonist activity at TrkB receptor in C57BL/J6 mouse brain assessed as Akt phosphorylation at serine 473 at 1 mg/kg, po after 8 hrs by ELISA relative to control; format: functional; how it was run: as §1
[23] = tested on: Mus musculus; assay: Antidepressant activity in C57BL/J6 mouse assessed as increase in locomotion at 5 mg/kg, po qd for 21 days tested on day 22 by locomotor activity assay; format: functional, organism-based; design: dose 5 mg/kg
How it was run: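 Male C57BL/6J mice were gavaged with 5 mg/kg/day or saline vehicle for 21 days. On day 22, ambulation (consecutive photobeam breaks) was recorded in automated chambers for 2 h in 30-min intervals. n=6, two-way ANOVA.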

SMILES | Activity [2] | Activity [3] | Activity [7] | other results
O=c1c(F)c(-c2cccc(O)c2)oc2c(O)c(O)ccc12 | Active | Active | Active | Activity [1]: inactive; Activity [4]: inactive; Activity [5]: Active; Activity [6]: inactive; Activity [8]: Active; Activity [9]: inactive; Activity [10]: Active; Activity [11]: inactive
O=c1cc(-c2ccc(N3CCCC3)cc2)oc2c1ccc1nc[nH]c12 | – | – | – | Activity [12]: Non-toxic; Activity [13]: Non-toxic; Activity [14]: Non-toxic
c1ccc2c(c1)cc1ccc3cccc4ccc2c1c34 | – | – | – | Activity [13]: Toxic
CN(C)c1ccc(-c2cc(=O)c3ccc4nc[nH]c4c3o2)cc1 | Active | Active | Active | Activity [16]: Active; Activity [1]: inactive; Activity [12]: Toxic; Activity [22]: 250%; Activity ([4]; TDE = time-dependent effect): tde; Activity [5]: Active; Activity [13]: Non-toxic; Activity ([6]; TDE = time-dependent effect): tde; Activity [19]: Active; Activity [23]: Active; Activity [10]: Active; Activity [14]: Non-toxic
O=c1cc(-c2ccccc2)oc2c(O)c(O)cc(F)c12 | Active | Active | Active | –
CN(C)c1ccc(-c2cc(=O)c3c(F)cc(O)c(O)c3o2)cc1 | Active | Active | Active | –
O=c1cc(-c2ccccc2)[nH]c2c(O)c(O)ccc12 | inactive | Active | Active | –
O=c1c(F)c(-c2ccccc2)oc2c(O)c(O)ccc12 | Active | Active | Active | –

Second part, led by results:

Activity [2] | SMILES | Activity [3] | Activity [7] | other results
inactive | O=c1cc(-c2ccc(F)cc2)oc2c(O)c(O)ccc12 | – | – | –
inactive | O=c1cc(-c2ccc(F)cc2)[nH]c2c(O)c(O)ccc12 | Active | Active | –
Active | Br.CN(C)c1ccc(-c2cc(=O)c3ccc(O)c(O)c3o2)cc1 | Active | Active | beta t1/2 [15]: 9 min; Activity [16]: Active; AUC [17]: 5943 ng·min/mL; AUClast [18]: 5930 ng·min/mL; Activity [19]: Active; Vdss [20]: 0.803 L/kg; Vz [21]: 2.117 L/kg
Active | CN(C)c1cccc(-c2cc(=O)c3ccc(O)c(O)c3o2)c1 | Active | Active | –
Active | O=c1cc(-c2cncnc2)oc2c(O)c(O)ccc12 | Active | Active | –
